High-throughput results (PubChem BioAssay)
MLLE-PAM2 inh: inhibitors of microRNA-mediated deadenylation, human PABP1 MLLE binding; GST-MLLE / FITC-PAM2 fluorescence polarization; inhibition, % at 20 µM; 0.36% of 360,000 active; in the data active = inhibition above about 35%, passing the limit was not always enough
eIF4H inh: inhibitors of RNA binding by human eIF4H. 0.94% of 290,000 active. eIF4H fluorescence polarization binding assay. inhibition, % at 35 µM. AID 2012. Q15056;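 note: calls also rest on retests at 20 µM and on dose response follow-up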
HCV NS3 hel inh: blocks Hepatitis C virus NS3 helicase unwinding. AID 1800. 0.56% of 290,000 active. NS3 helicase DNA unwinding, Cy5 molecular beacon fluorescence. inhibition, % at 10.9 µM;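 active = inhibition above the mean of all tested compounds plus 3 SD, set per campaign, cut at about 35% in these data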
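Control set: DMSO versus 110 µM thioflavine S; Material: NS3 helicase fragment of HCV; Measured by: Cy5 fluorescence at 0 and 60 min, beacon hairpin quenching; Read-out basis: percent inhibition from t60/t0 fluorescence ratio; Times: reaction time 60 min, 25 °C; Repeats: single replicate; Compound dosing: single dose, 10.9 µM nominal final, DMSO 0.8% final.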
PABP FP inh: blocks human PABP binding to poly(A) RNA. inhibition, % at 35 µM. fluorescence polarization. 1% of 290,000 active. AID 2014;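 note: calls also rest on retests at 20 µM and on dose response follow-up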
EBNA-1 inh: blocks EBNA-1 binding to DNA | EBNA-1 DNA binding, fluorescence polarization | inhibition, % at 14.8 µM | 0.34% of 300,000 active | AID 1950; in the data active = inhibition above about 28%
ZTA counter: ZTA (EBV) inhibition in EBNA-1 counter-screen | P03206 | ZTA-DNA binding, fluorescence polarization | inhibition, % at 11 µM | 0.15% of 320,000 active; in the data active = inhibition above about 33%
Target sequence (P03206 whole entry, looked up): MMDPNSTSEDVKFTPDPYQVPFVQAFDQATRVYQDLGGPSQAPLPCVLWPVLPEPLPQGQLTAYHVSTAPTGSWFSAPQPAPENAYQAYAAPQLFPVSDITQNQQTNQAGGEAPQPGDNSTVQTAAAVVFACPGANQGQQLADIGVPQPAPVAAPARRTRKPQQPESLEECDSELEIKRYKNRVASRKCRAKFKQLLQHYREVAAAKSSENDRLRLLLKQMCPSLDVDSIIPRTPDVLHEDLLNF
Numbers stand for hits; 0 = inactive; ? = inconclusive; - = not tested or not shown; + = active, no number. The list is not random: actives were taken first. Their share in the collection is about 2.1%. Unless noted, the rule behind the calls is not given here.

SMILES	MLLE-PAM2 inh	eIF4H inh	HCV NS3 hel inh	PABP FP inh	EBNA-1 inh	ZTA counter
O=c1cc(N2CCN(c3ccccc3)CC2)[nH]c(=O)n1Cc1ccc(F)cc1	0	0	0	0	0	0
CC(NC(=O)c1ccco1)c1nc(-c2ccccc2Cl)no1 (stereo not given)	0	0	0	0	0	0
CCC(=O)Nc1cccc(-c2cc3ccccc3oc2=O)c1	0	0	0	0	0	0
COc1ccc(/C=C2\SC(=S)N(CC(=O)NCCO)C2=O)cc1	0	0	0	0	0	0
COc1ccc(OC)c2c1C(=O)CC2C (stereo not given)	0	-	-	-	-	-
Fc1ccc(NCc2nnc(SCc3nnc(-c4ccccc4)o3)n2Cc2ccccc2)cc1	0	58	0	0	0	0
COc1cc(C(=O)OC(C)C(=O)N2CCCC2)cc2c1OCCO2 (stereo not given)	0	-	-	-	-	0
Nc1cc(S(=O)(=O)O)cc2ccc(S(=O)(=O)O)cc12	0	-	-	-	-	-
O=C(Nc1ccc(-c2nc3ccccc3s2)cc1)C1=COCCO1	0	0	0	0	43	0
CCOC(=O)N1CCC(N(CCN(C)C)C(=S)Nc2ccccc2OCC)CC1	0	+	0	54	0	0
CCc1c(Cl)nc(N)nc1Nc1ccccc1C	0	-	-	-	-	-
O=C1C=CC(=Nc2ccc(F)cc2)O1	40	-	-	-	-	-
CC(=O)Nc1ccc2c(c1)C(C)(C)C(C)N2C (stereo not given)	-	?	0	0	45	60
Cc1csc(SCC(=O)Nc2ccccc2[N+](=O)[O-])n1	0	0	0	0	0	0
Cc1occc1-c1nnc(SCC(=O)Nc2ccccn2)o1	0	0	0	0	0	0
O=C(CSc1nc2c(cnn2-c2ccccc2)c(=O)[nH]1)NCC1CCCO1 (stereo not given)	0	-	-	-	-	-
NS(=O)(=O)c1ccc(N=Nc2c(O)c(C(=O)O)cc3ccccc23)cc1	0	0	0	0	0	0
CC(C)N1CC2=C(OC(N)=C(C#N)C2c2cccnc2)/C(=C/c2cccnc2)C1 (stereo not given)	0	88	0	92	0	0
O=C(COc1ccc(Cl)cc1Cl)Nn1c(=S)[nH]c2ncccc2c1=O	46	0	0	0	0	0
CCC(=O)Nc1cccc(NC(=O)CN2CCN(c3ccccc3OC)CC2)c1	0	0	0	0	0	0
COc1ccc(C)cc1NC(=O)c1nn(C)c(C(=O)Nc2cc(C)ccc2OC)c1[N+](=O)[O-]	0	0	0	0	0	0
Cc1cccn2c(=O)c3cc(C(=O)NCCCn4ccnc4)n(C)c3nc12	0	91	0	67	0	0
Cc1ccc(S(=O)(=O)N2CCOCC2)cc1C(=O)N1C(=O)c2cccc(N)c2C1=O	0	57	0	71	0	0
[O-]/[N+](=C\C=C\c1ccccc1)c1ccccc1	0	1.1	0	52.0	0	0
CCCCCCn1c(-c2cccs2)n[nH]c1=S	0	+	0	55	0	0
SMILES	MLLE-PAM2 inh	eIF4H inh	HCV NS3 hel inh	PABP FP inh	EBNA-1 inh	ZTA counter
Cc1ccccc1Nc1nnc(SCC(=O)NC(=O)NCc2ccco2)s1	0	59	0	0	0	0
Cc1cc(NC(=O)CC#N)n(-c2ccccc2)n1	0	78	0	0	0	0
Cc1cc(C)n(Cc2ccc(C(=O)O)cc2)n1	0	0	0	0	0	0
CCOc1ccc(NC(=O)c2cc3ccccc3cc2O)cc1	0	98	0	73	0	0
COc1ccc(C(C)=O)cc1CC1(C)C(=O)Nc2ccc(-c3cccc(C(F)(F)F)c3)cc21 (stereo not given)	0	-	-	-	-	-
O=c1c2c3c(sc2nc(NCCO)n1Cc1ccco1)CCCCC3	0	0	0	0	0	0
COc1ccc(OC)c(N=c2oc3c(OC)cccc3cc2C(=O)NCc2ccco2)c1	0	118	-	0	0	0
O=C1C(Cl)=C(N2CCN(Cc3ccccc3)CC2)C(=O)N1c1ccccc1	0	?	0	66	0	0
CCOc1ccc(C2Nc3ccccc3NC3=C2C(=O)CC(C)(C)C3)cc1OC (stereo not given)	0	0	0	0	0	0
COc1cc(OC)c([N+](=O)[O-])cc1/C=N/NC(=O)c1ccncc1	0	59	0	12	0	0
CC1(C)Nc2ccc(O)cc2-c2c1ssc2=S	0	0	0	1.0	0	0
Cc1cccc2nc(CSCc3ccco3)cn12	44	76	0	72	0	0
O=Cc1c(Cl)[nH]c(=O)n1-c1ccccc1	0	0	0	53	-	-
CCOC(=O)c1sc2nc(CC(=O)OC)nc(N(C)CCc3ccccn3)c2c1C	0	0	0	0	0	0
COc1ccccc1C(=O)NC(CCSC)C(=O)OCC(=O)c1ccc[nH]1 (stereo not given)	0	60	0	0.4	0	0
COc1cc2cc3c(N)c(C(=O)NCc4ccco4)sc3nc2cc1OC	0	82	0	109	0	0
O=C(NCc1ccccc1)c1[nH]c(C(F)(F)F)nc1-c1ccccc1	0	-	-	-	-	-
O=C1CCCCN1CC(=O)N1CCCC(N2CCN(c3ccccc3F)CC2)C1 (stereo not given)	0	0	0	0	0	0
C/C=C/C=C/C(=O)[C@@H]1[C@@H]([C@]2(C)OC(=O)C(C)=C2O)[C@H]2/C(=C(O)/C=C/C=C/C)C(=O)[C@]1(C)C(=O)C2(C)O (stereo not given in full)	0	61	-	0	0	0
Cc1nc(CS(=O)(=O)c2ccc(Cl)cc2)cc(Sc2ccc(Cl)cc2)n1	0	0	0	0	0	0
CCOC(=O)CC(=O)CSc1ccc2nnc(-c3cccc(F)c3)n2n1	0	0	0	0	0	0
N#CCSc1nnc(CNc2ccc(F)cc2)o1	48	111	0	53	0	0
NNc1nc2sc3c(c2c(=O)[nH]1)CCc1ccccc1-3	0	101	0	+	0	0
Cc1ccc(C(=O)O)cc1NC(=S)NC(=O)c1ccc(-c2ccc(Cl)cc2)o1	50.9	0	0	0	0	0
CCOC(=O)c1sc(N)c(C#N)c1CSc1nc2ccc(C)cc2[nH]1	0	0	0	0	0	0
CC1C/C(=C/c2cccn2C)C(=O)/C(=C/c2cccn2C)C1 (stereo not given)	0	58	0	93	0	0
O=C(Nc1ccccc1C(=O)Nc1ccc2c(c1)OCO2)c1cccs1	0	0	0	0	0	0
CC(=O)NC1C(OCc2cccc(Br)c2)OC(COC(C)=O)C(OC(C)=O)C1OC(C)=O (stereo not given)	0	0	0	0	0	0
COc1ccc(N)c2c1C(=O)c1ccccc1C2=O	0	0	0	0	0	0
CC(C)CN(C(=O)COC(=O)CNC(=O)c1ccccc1F)C1CCS(=O)(=O)C1 (stereo not given)	0	0	0	90	0	0
